Published values gathered from unrelated publications.
Target: Myotonin-protein kinase (DMPK, Homo sapiens, UniProt Q09013)
One construct used (Q09013 1-629): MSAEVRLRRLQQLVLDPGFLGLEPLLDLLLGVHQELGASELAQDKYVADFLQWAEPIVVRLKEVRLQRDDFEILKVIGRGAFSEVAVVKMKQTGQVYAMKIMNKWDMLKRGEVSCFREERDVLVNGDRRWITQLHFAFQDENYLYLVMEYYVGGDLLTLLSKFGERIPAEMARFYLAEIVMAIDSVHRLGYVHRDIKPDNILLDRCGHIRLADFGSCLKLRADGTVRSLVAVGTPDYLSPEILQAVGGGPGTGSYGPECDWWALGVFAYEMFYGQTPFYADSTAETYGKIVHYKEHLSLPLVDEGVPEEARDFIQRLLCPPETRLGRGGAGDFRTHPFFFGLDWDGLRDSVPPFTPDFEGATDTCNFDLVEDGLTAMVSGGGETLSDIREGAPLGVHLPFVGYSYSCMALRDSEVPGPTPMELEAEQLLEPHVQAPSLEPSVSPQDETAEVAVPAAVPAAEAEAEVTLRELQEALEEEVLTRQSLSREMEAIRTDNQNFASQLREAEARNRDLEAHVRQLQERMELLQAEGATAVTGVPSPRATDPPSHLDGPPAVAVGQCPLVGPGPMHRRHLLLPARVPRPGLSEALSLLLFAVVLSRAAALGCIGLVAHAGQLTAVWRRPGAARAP

The remaining binding of `CNC(=O)c1ccc(Nc2ncc(C(F)(F)F)c(NCc3nccnc3N(C)S(C)(=O)=O)n2)cc1` is reported as 16% (cell-free assay, competition with immobilised ligand; 0.1 µM).
For `c1cncc(-c2cccc(Nc3nccc(NC4CCCCC4)n3)c2)c1`, the remaining binding was 100% (binding, competition with immobilised ligand; 10 µM).
`O=C(NCC1CCOCC1)c1n[nH]cc1NC(=O)c1c(F)cccc1F` has a remaining binding of 38% (binding, competition with immobilised ligand; 1 µM).
For `C=CC(=O)N1CCC(C(=O)NCC(=O)N2CCN(c3nc(-c4cnc(N)nc4C(F)F)nc(N4CCOCC4)n3)CC2)CC1`, the remaining binding was 87% (binding, competition with immobilised ligand; 1 µM).
The remaining binding of `N[C@H]1CCN(c2nccc(-c3cnn4ncccc34)n2)C1` is reported as 57% (binding; 1 µM).
With `O=C(c1ccc(Nc2ncc(Cl)c(-c3ccc(Cl)s3)n2)cc1)N1CCC(N2CCCC2)CC1` the remaining binding was 100% (binding, competition with immobilised ligand; 1 µM).
`CCS(=O)(=O)c1cc2cc(C[C@@](O)(CC(C)(C)c3ccc(F)cc3C(N)=O)C(F)(F)F)[nH]c2cn1` gave a remaining binding of 85% (cell-free assay, competition with immobilised ligand; 1 µM).
`O=C(NCCCN1CCOCC1)c1ccc(Nc2ncc(Cl)c(-c3ccc(Cl)s3)n2)cc1` gave a remaining binding of 100% (binding, competition with immobilised ligand; 1 µM).
`Nc1cnc(N2CCc3cc(S(=O)(=O)Nc4c(F)cc(Cl)cc4F)cc(N4CCCC4=O)c32)nc1` has a remaining binding of 100% (cell-free assay, competition with immobilised ligand; 1 µM).
`Nc1ncc2c(n1)-c1c([nH]c3ccc(C#CC4CC4)cc13)CCCC2` gave a remaining binding of 82% (binding, competition with immobilised ligand; 1 µM).
With `c1cnn2ncc(-c3ccnc(N4CCC45COC5)n3)c2c1` the remaining binding was 98% (binding; 1 µM).
For `CNCc1ccccc1-c1csc([C@H](C)Nc2nc(C)nc3cc(OC)c(OC)cc23)c1`, the remaining binding was 85% (cell-free assay, competition with immobilised ligand; 1 µM).
For `CNC(=O)[C@@H]1CC[C@@H](n2c(-c3ccc4cnccc4c3)nc3ccc(C(=O)NCc4cccc(C(N)=O)c4)cc32)C1`, the remaining binding was 86% (binding, competition with immobilised ligand; 1 µM).
For `CN(c1nccc(-c2cnn3ncccc23)n1)C1CC1`, the remaining binding was 100% (binding; 1 µM).
`FC(F)(F)Oc1cccc(-c2cnc3ccc(-c4ccncc4)nn23)c1` has a remaining binding of 99% (cell-free assay, competition with immobilised ligand; 5 µM).
`COc1cccc(CNC(=O)c2nc3scc(COCc4ccc(C(=O)O)cc4)c3c(=O)[nH]2)c1` has a remaining binding of 85.4% (cell-free assay, competition with immobilised ligand; 1 µM).
`CN(C)c1nccc(-c2cnc3ncccn23)n1` has a remaining binding of 82% (binding; 1 µM).
`O=C(c1ccc(Nc2ncc(Cl)c(-c3cc4ccccc4s3)n2)cc1)N1CCC(N2CCCC2)CC1` gave a remaining binding of 75% (binding, competition with immobilised ligand; 1 µM).
With `C[C@H]1CCN(c2nccc(-c3cnn4ncccc34)n2)C1` the remaining binding was 100% (binding; 1 µM).
For `C[C@H](NC(=O)c1cnc2n1[C@](C)(Cc1ccc(C#N)cc1)C(=O)N2c1cc(Cl)c(F)c(Cl)c1)C(=O)NC1(c2ccccn2)CC1`, the remaining binding was 67% (cell-free assay, competition with immobilised ligand; 1 µM).
`Cc1cnn2ncc(-c3ccnc(N(C)C)n3)c2c1` gave a remaining binding of 100% (binding; 1 µM).
`COc1cnc(Nc2cccc(S(N)(=O)=O)c2)nc1N1CCN(c2ccccc2)CC1` has a remaining binding of 100% (binding, competition with immobilised ligand; 1 µM).
